What is called MIC is the lowest concentration that inhibits growth of the organism.

Values after ≈ are worked out from the molar mass of the structure shown.

Type in all cases: functional
Experiment [1] relates to Schizosaccharomyces pombe. The experiment can be described thus: Minimum inhibitory concentration against Schizosaccharomyces pombe. The procedure, abridged:
(§1)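 Strains: S. cerevisiae IFO 0203, S. pombe IFO 0342, C. utilis OUT 6020, R. rubra IFO 0001, A. niger ATCC 6275, P. chrysogenum IFO 4626, R. chinensis IFO 4768, M. mucedo IFO 7684.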

For a further experiment, the system named is Pseudomonas aeruginosa. Description: Minimum inhibitory concentration against Pseudomonas aeruginosa. The procedure, abridged:
(§2)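 MIC by 2-fold broth dilution in peptone medium containing compound; bacteria grown in test tubes at 37 °C for 2 days. Strains: S. aureus NCTC 8530, B. subtilis IFO 3007, E. coli IFO 3545, P. vulgaris IFO 3851, P. aeruginosa IFO 3080.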

The nature of experiment [2]: Minimum inhibitory concentration against Penicillium chrysogenum. Summed up: as §1
In a further experiment the test system is Aspergillus niger. The experiment can be described thus: Minimum inhibitory concentration against Aspergillus niger. The procedure, abridged:
as §1

Another experiment has as its system Mucor mucedo. The experiment can be described thus: Minimum inhibitory concentration against Mucor mucedo. Summed up:
as §1

For a further experiment, the system named is Saccharomyces cerevisiae. The experiment can be described thus: Minimum inhibitory concentration against Saccharomyces cerevisiae. The procedure, abridged: as §1
In a further experiment the test system is Rhodotorula mucilaginosa. The experiment can be described thus: Minimum inhibitory concentration against Rhodotorula rubra. The procedure, abridged: as §1
For the next experiment, the system named is Staphylococcus aureus. The experiment can be described thus: Minimum inhibitory concentration against Staphylococcus aureus. The procedure, abridged: as §2
Another experiment concerns Bacillus subtilis. Description: Minimum inhibitory concentration against Bacillus subtilis. Summed up: as §2
Experiment [3] concerns Rhizopus microsporus var. chinensis. The experiment can be described thus: Minimum inhibitory concentration against Rhizopus chinensis. The procedure, abridged:
as §1

Another experiment has as its system Escherichia coli. The experiment can be described thus: Minimum inhibitory concentration against Escherichia coli. The procedure, abridged: as §2
In the next experiment the test system is Proteus vulgaris. Description: Minimum inhibitory concentration against Proteus vulgaris. The procedure, abridged:
as §2

A further experiment has as its system Cyberlindnera jadinii. The experiment can be described thus: Minimum inhibitory concentration against Candida utilis. Conditions: Williopsis jadinii. The procedure, abridged: as §1

Take `O=C1c2cnccc2C(=O)c2c(O)cccc21`: the MIC in experiment [1] came to 0.2 µg/mL (≈ 0.888 µM); in the experiment on Pseudomonas aeruginosa, 3.13 µg/mL (≈ 13.9 µM); in experiment [2] it was 1.56 µg/mL (≈ 6.93 µM); with Aspergillus niger it was 3.13 µg/mL (≈ 13.9 µM); with Mucor mucedo it was 6.25 µg/mL (≈ 27.8 µM); against Saccharomyces cerevisiae, 3.13 µg/mL (≈ 13.9 µM). Also, the MIC is 3.13 µg/mL (≈ 13.9 µM) in the experiment with Rhodotorula mucilaginosa; 1.56 µg/mL (≈ 6.93 µM) with Staphylococcus aureus; 3.13 µg/mL (≈ 13.9 µM) with Bacillus subtilis; 6.25 µg/mL (≈ 27.8 µM) in [3]; over 100 µg/mL against Escherichia coli; 25 µg/mL (≈ 111 µM) against Proteus vulgaris. Moreover, in the experiment on Cyberlindnera jadinii, the lowest concentration to inhibit growth (MIC) was 6.25 µg/mL (≈ 27.8 µM).

On to `O=C1c2ccncc2C(=O)c2c(O)cccc21`, for which the MIC in experiment [1] was 0.78 µg/mL (≈ 3.46 µM); against Pseudomonas aeruginosa it was 3.13 µg/mL (≈ 13.9 µM); in experiment [2], 1.56 µg/mL (≈ 6.93 µM); against Aspergillus niger, 3.13 µg/mL (≈ 13.9 µM); in the experiment with Mucor mucedo it was 3.13 µg/mL (≈ 13.9 µM); against Saccharomyces cerevisiae it was 3.13 µg/mL (≈ 13.9 µM). For the same compound, the MIC is 3.13 µg/mL (≈ 13.9 µM) in the experiment with Rhodotorula mucilaginosa; 1.56 µg/mL (≈ 6.93 µM) against Staphylococcus aureus; 3.13 µg/mL (≈ 13.9 µM) in the experiment with Bacillus subtilis; 12.5 µg/mL (≈ 55.5 µM) in experiment [3]; over 100 µg/mL in the experiment on Escherichia coli; 25 µg/mL (≈ 111 µM) with Proteus vulgaris. The same compound returned an MIC in the experiment with Cyberlindnera jadinii of 12.5 µg/mL (≈ 55.5 µM).

With `O=C1c2cnccc2C(=O)c2sccc21`, the MIC in experiment [1] was 0.39 µg/mL (≈ 1.81 µM); against Pseudomonas aeruginosa, 1.56 µg/mL (≈ 7.25 µM); in experiment [2] it was 0.78 µg/mL (≈ 3.62 µM); against Aspergillus niger it was 0.78 µg/mL (≈ 3.62 µM); in the experiment with Mucor mucedo it was 3.13 µg/mL (≈ 14.5 µM); against Saccharomyces cerevisiae it was 1.56 µg/mL (≈ 7.25 µM). For the same compound, the MIC against Rhodotorula mucilaginosa came out at 1.56 µg/mL (≈ 7.25 µM); against Staphylococcus aureus, 1.56 µg/mL (≈ 7.25 µM); against Bacillus subtilis it was 6.25 µg/mL (≈ 29 µM); in [3], 6.25 µg/mL (≈ 29 µM); in the experiment with Escherichia coli, 100 µg/mL (≈ 465 µM); in the experiment with Proteus vulgaris it was 50 µg/mL (≈ 232 µM). Also, in the experiment with Cyberlindnera jadinii, the MIC was found to be 3.13 µg/mL (≈ 14.5 µM).

Consider `O=C1c2ccccc2C(=O)c2cnccc21`, for which the MIC in experiment [1] stood at 3.13 µg/mL (≈ 15 µM); with Pseudomonas aeruginosa it was 6.25 µg/mL (≈ 29.9 µM); in experiment [2], 3.13 µg/mL (≈ 15 µM); against Aspergillus niger, 12.5 µg/mL (≈ 59.8 µM); with Mucor mucedo it was 6.25 µg/mL (≈ 29.9 µM); in the experiment with Saccharomyces cerevisiae, 12.5 µg/mL (≈ 59.8 µM). The MIC is 6.25 µg/mL (≈ 29.9 µM) in the experiment on Rhodotorula mucilaginosa; 6.25 µg/mL (≈ 29.9 µM) against Staphylococcus aureus; 3.13 µg/mL (≈ 15 µM) in the experiment with Bacillus subtilis; 12.5 µg/mL (≈ 59.8 µM) in experiment [3]; over 100 µg/mL with Escherichia coli; 50 µg/mL (≈ 239 µM) against Proteus vulgaris. The compound also displayed an MIC in the experiment on Cyberlindnera jadinii of 12.5 µg/mL (≈ 59.8 µM).

With `Cc1cnc2c(c1)C(=O)c1cccc(O)c1C2=O`, the MIC is 12.5 µg/mL (≈ 52.3 µM) in experiment [1]; 25 µg/mL (≈ 105 µM) against Pseudomonas aeruginosa; 25 µg/mL (≈ 105 µM) in experiment [2]; over 100 µg/mL with Aspergillus niger; 25 µg/mL (≈ 105 µM) against Mucor mucedo; 100 µg/mL (≈ 418 µM) against Saccharomyces cerevisiae. For the same compound, the MIC in the experiment with Rhodotorula mucilaginosa is 50 µg/mL (≈ 209 µM); with Staphylococcus aureus, 12.5 µg/mL (≈ 52.3 µM); in the experiment with Bacillus subtilis it was 6.25 µg/mL (≈ 26.1 µM); in [3] it was over 100 µg/mL; with Escherichia coli, over 100 µg/mL; against Proteus vulgaris it was 100 µg/mL (≈ 418 µM). Moreover, the MIC with Cyberlindnera jadinii was found to be 25 µg/mL (≈ 105 µM).

For the compound `Cc1ccnc2c1C(=O)c1c(O)ccc(O)c1C2=O`, the MIC in experiment [1] was 6.25 µg/mL (≈ 24.5 µM); against Pseudomonas aeruginosa, 12.5 µg/mL (≈ 49 µM); in experiment [2] it was 6.25 µg/mL (≈ 24.5 µM); in the experiment on Aspergillus niger it was 50 µg/mL (≈ 196 µM); in the experiment on Mucor mucedo, 12.5 µg/mL (≈ 49 µM); against Saccharomyces cerevisiae it was 12.5 µg/mL (≈ 49 µM). Further, the MIC against Rhodotorula mucilaginosa is 12.5 µg/mL (≈ 49 µM); against Staphylococcus aureus it was 12.5 µg/mL (≈ 49 µM); with Bacillus subtilis, 6.25 µg/mL (≈ 24.5 µM); in experiment [3], 12.5 µg/mL (≈ 49 µM); in the experiment with Escherichia coli, over 100 µg/mL; against Proteus vulgaris it was 100 µg/mL (≈ 392 µM). Besides, in the experiment on Cyberlindnera jadinii, the MIC was 12.5 µg/mL (≈ 49 µM).

In the case of `Cc1ccnc2c1-c1ccccc1C2=O`, the MIC in experiment [1] was 100 µg/mL (≈ 512 µM); against Pseudomonas aeruginosa, 50 µg/mL (≈ 256 µM); in experiment [2], 50 µg/mL (≈ 256 µM); in the experiment on Aspergillus niger it was 100 µg/mL (≈ 512 µM); against Mucor mucedo, 100 µg/mL (≈ 512 µM); with Saccharomyces cerevisiae, over 100 µg/mL. Also, the MIC in the experiment on Rhodotorula mucilaginosa is 100 µg/mL (≈ 512 µM); in the experiment on Staphylococcus aureus it was 100 µg/mL (≈ 512 µM); against Bacillus subtilis, 50 µg/mL (≈ 256 µM); in experiment [3], over 100 µg/mL; against Escherichia coli, over 100 µg/mL; in the experiment on Proteus vulgaris, 100 µg/mL (≈ 512 µM). The same compound yielded an MIC against Cyberlindnera jadinii of 100 µg/mL (≈ 512 µM).

As to `Cc1ccnc2c1C(=O)c1cccc(O)c1C2=O`, the MIC in [1] is 12.5 µg/mL (≈ 52.3 µM); in the experiment on Pseudomonas aeruginosa, 25 µg/mL (≈ 105 µM); in experiment [2], 25 µg/mL (≈ 105 µM); in the experiment with Aspergillus niger, over 100 µg/mL; in the experiment on Mucor mucedo, 50 µg/mL (≈ 209 µM); against Saccharomyces cerevisiae it was 100 µg/mL (≈ 418 µM). In addition, the MIC in the experiment with Rhodotorula mucilaginosa was 50 µg/mL (≈ 209 µM); with Staphylococcus aureus it was 12.5 µg/mL (≈ 52.3 µM); against Bacillus subtilis, 12.5 µg/mL (≈ 52.3 µM); in [3], over 100 µg/mL; with Escherichia coli it was over 100 µg/mL; against Proteus vulgaris, 50 µg/mL (≈ 209 µM). This compound returned an MIC in the experiment with Cyberlindnera jadinii of 50 µg/mL (≈ 209 µM).

As to `COc1cccc2c1C(=O)c1ccncc1C2=O`, the MIC in experiment [1] came out at 1.56 µg/mL (≈ 6.52 µM); in the experiment on Pseudomonas aeruginosa, 6.25 µg/mL (≈ 26.1 µM); in [2], 12.5 µg/mL (≈ 52.3 µM); with Aspergillus niger, 12.5 µg/mL (≈ 52.3 µM); in the experiment on Mucor mucedo, 12.5 µg/mL (≈ 52.3 µM); against Saccharomyces cerevisiae, 25 µg/mL (≈ 105 µM). Also, the MIC in the experiment on Rhodotorula mucilaginosa is 12.5 µg/mL (≈ 52.3 µM); in the experiment on Staphylococcus aureus it was 12.5 µg/mL (≈ 52.3 µM); in the experiment on Bacillus subtilis it was 6.25 µg/mL (≈ 26.1 µM); in experiment [3] it was 25 µg/mL (≈ 105 µM); against Escherichia coli, over 100 µg/mL; in the experiment on Proteus vulgaris, 50 µg/mL (≈ 209 µM). The compound also came in with an MIC in the experiment on Cyberlindnera jadinii of 25 µg/mL (≈ 105 µM).

In the case of `COc1cccc2c1C(=O)c1cnccc1C2=O`, the MIC came out at 3.13 µg/mL (≈ 13.1 µM) in [1]; 6.25 µg/mL (≈ 26.1 µM) with Pseudomonas aeruginosa; 12.5 µg/mL (≈ 52.3 µM) in [2]; 12.5 µg/mL (≈ 52.3 µM) against Aspergillus niger; 25 µg/mL (≈ 105 µM) in the experiment with Mucor mucedo; 25 µg/mL (≈ 105 µM) against Saccharomyces cerevisiae. In addition, the minimal inhibitory concentration (MIC) with Rhodotorula mucilaginosa was 6.25 µg/mL (≈ 26.1 µM); in the experiment on Staphylococcus aureus, 12.5 µg/mL (≈ 52.3 µM); in the experiment on Bacillus subtilis, 3.13 µg/mL (≈ 13.1 µM); in [3], 25 µg/mL (≈ 105 µM); in the experiment with Escherichia coli, over 100 µg/mL; with Proteus vulgaris, 50 µg/mL (≈ 209 µM). The lowest concentration to inhibit growth against Cyberlindnera jadinii (MIC) was 25 µg/mL (≈ 105 µM).

Turning to `Cc1ccnc2c1C(=O)c1ccccc1C2=O` [CLEISTOPHOLINE], the MIC in experiment [1] is 25 µg/mL (≈ 112 µM); with Pseudomonas aeruginosa it was 50 µg/mL (≈ 224 µM); in experiment [2], 50 µg/mL (≈ 224 µM); with Aspergillus niger, 100 µg/mL (≈ 448 µM); in the experiment with Mucor mucedo, 50 µg/mL (≈ 224 µM); against Saccharomyces cerevisiae, 100 µg/mL (≈ 448 µM). In addition, the MIC against Rhodotorula mucilaginosa is 50 µg/mL (≈ 224 µM); in the experiment with Staphylococcus aureus, 25 µg/mL (≈ 112 µM); against Bacillus subtilis, 25 µg/mL (≈ 112 µM); in [3] it was over 100 µg/mL; in the experiment with Escherichia coli it was over 100 µg/mL; with Proteus vulgaris, 50 µg/mL (≈ 224 µM). In the experiment on Cyberlindnera jadinii, the minimum inhibitory concentration (MIC) stood at 50 µg/mL (≈ 224 µM).

In the case of `Cc1ccnc2c1C(=O)c1ccccc1-2` [ONYCHINE], the MIC was 50 µg/mL (≈ 256 µM) in [1]; 100 µg/mL (≈ 512 µM) against Pseudomonas aeruginosa; 50 µg/mL (≈ 256 µM) in experiment [2]; 100 µg/mL (≈ 512 µM) in the experiment with Aspergillus niger; over 100 µg/mL with Mucor mucedo; 100 µg/mL (≈ 512 µM) in the experiment with Saccharomyces cerevisiae. The MIC is 100 µg/mL (≈ 512 µM) in the experiment on Rhodotorula mucilaginosa; over 100 µg/mL with Staphylococcus aureus; 100 µg/mL (≈ 512 µM) in the experiment with Bacillus subtilis; over 100 µg/mL in [3]; over 100 µg/mL in the experiment on Escherichia coli; 100 µg/mL (≈ 512 µM) against Proteus vulgaris. The compound further displayed an MIC in the experiment with Cyberlindnera jadinii of 100 µg/mL (≈ 512 µM).

Source of the values: ChEMBL document CHEMBL1144320, “Structure-activity relations of azafluorenone and azaanthraquinone as antimicrobial compounds” (2005).
